Measured values from different studies.
Lines come from different studies, so protocols differ.
INSR: Insulin receptor (INSR, Homo sapiens, UniProt P06213)

The inhibition of CNCc1ccc(-c2cc(-c3nc(-c4ccc(S(=O)(=O)C(C)C)cc4)cnc3N)on2)cc1 is reported as 0% (INSR; enzyme activity; inhibitor; 2 µM).
With CN1CC(Oc2cnc(C#N)cc2-c2ccn3nc(NC(=O)C4CC4)cc3c2)C1 the inhibition was -2% (INSR; enzyme activity; inhibitor; 1 µM).
For CC(C)c1ccc(NC(=O)c2cccs2)c(-c2nc3ccccc3[nH]c2=O)c1, the activity vs control was 91% (INSR; enzyme activity; inhibitor; 1 µM).
The inhibition of COc1cc2ncnc(Nc3ccc(Oc4ccccc4)c(C)c3C)c2cc1OC is reported as 5% (INSR; enzyme activity; inhibitor; 1 µM).
For Cc1ccc(C(=O)NCc2ccsc2)cc1C#Cc1cn(C(C)C)c2ncnc(N)c12, the activity vs control was 95% (Insulin receptor, phosphorylated (INSR, Homo sapiens, UniProt P06213); enzyme activity; inhibitor; 1 µM).
CCC(=N\O)/C(C)=C/c1ccc(F)cc1 gave a remaining binding of 100% (INSR; cell-free assay; competition with immobilised ligand; 1 µM).
Cc1ccc(C(=O)Nc2ccc(CN3CCN(C)CC3)c(C(F)(F)F)c2)cc1C#Cc1cnc2cccnn12 has a remaining signal of 85% (INSR; cell-free assay; 23.5 nM).
The remaining signal of COc1cc2c(Nc3ccc(Br)cc3F)ncnc2cc1OCC1CCN(C)CC1 is reported as 102% (INSR; cell-free assay; 0.5 µM).
N#CC1(c2ccccn2)CCN(Cc2cc(C(=O)N3CCCC3)c(=O)n3ccccc23)CC1 gave a remaining binding of 88% (INSR; cell-free assay; competition with immobilised ligand; 1 µM).
The inhibition of CN(C)C1CCN(CC#Cc2nn(C3CCCC3)c3nc(NCc4ccccc4)ncc23)C1 (centres unmarked) is reported as 7% (INSR; enzyme activity; inhibitor; FRET; 0.1 µM).
COc1cc(/C=C/C(=O)CC(=O)/C=C/c2ccc(O)c(OC)c2)ccc1O has an activity vs control of 46% (INSR; enzyme activity; inhibitor; 1 µM).
O=C1Nc2ccc(Cl)cc2C1=Cc1cc(Cl)c(O)c(Cl)c1 gave a remaining signal of 99.2% (INSR; cell-free assay; 0.5 µM).
With CC(C)(O)c1cncc(-c2nc3ccc(F)cc3n2C2CC2)c1 the remaining binding was 100% (INSR; cell-free assay; competition with immobilised ligand; 1 µM).
C[C@@H]1CCN(C(=O)CC#N)C[C@@H]1N(C)c1ncnc2[nH]ccc12 has a remaining signal of 101% (INSR; cell-free assay; 0.5 µM).
For Cc1cc(NC(=O)c2cccc3cc(-c4cccc5[nH]nc(N)c45)ccc23)ccc1F, the activity vs control was 107% (INSR; enzyme activity; inhibitor; 0.1 µM).
The remaining binding of O=C1CCc2cc(Nc3cc(OC4CCOCC4)c([N+](=O)[O-])cc3Cl)ccc2N1 is reported as 93% (INSR; cell-free assay; competition with immobilised ligand; 1 µM).
For CS(=O)(=O)Nc1cccc(-c2csc(NC(=O)CSc3nc4nccnc4c(=O)n3CCc3ccccc3)n2)c1, the inhibition was 1% (INSR; enzyme activity; inhibitor; 10 µM).
With CO[C@@H](C)c1c(Nc2ccc([C@H](N(C)C(=O)C3CCS(=O)(=O)CC3)C(F)(F)F)cc2)cnc2cc(Cl)nn12 the remaining binding was 87% (INSR; cell-free assay; competition with immobilised ligand; 1 µM).
With CCCS(=O)(=O)Nc1ccc(F)c(C(=O)c2c[nH]c3ncc(-c4ccc(Cl)cc4)cc23)c1F the inhibition was less than 10% (INSR; enzyme activity; inhibitor; 1 µM).
With C[C@@H]1CN(c2cc(-c3nn(C)c4ccc(OC5(C)CC5)cc34)ncn2)C[C@H](C)O1 the remaining binding was 100% (INSR; cell-free assay; competition with immobilised ligand; 1 µM).
With CSc1nc(C)c(-c2ccnc(Nc3ccc(N4CCOCC4)cc3)c2)[nH]1 the inhibition was -1.8% (INSR; cell-free assay; inhibitor; 10 µM).
With CSc1cccnc1N1CCN(Cc2nc3ccccc3[nH]2)CC1 the remaining binding was 85% (INSR; cell-free assay; competition with immobilised ligand; 1 µM).
The inhibition of Cc1ccc(Nc2nccc(N(C)c3ccc4c(C)n(C)nc4c3)n2)cc1S(N)(=O)=O is reported as 6% (INSR; enzyme activity; inhibitor; 0.3 µM).
